PDI inh: inhibitors of human protein disulfide isomerase; inhibition, % at 10 µM; 350,000 tested, 0.052% active; P07237; PDI insulin aggregation turbidity, A650, 90 min;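 active = mean inhibition across replicates of 30% or more, whatever share of single replicates reach that level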
Target sequence (P07237 whole entry, looked up): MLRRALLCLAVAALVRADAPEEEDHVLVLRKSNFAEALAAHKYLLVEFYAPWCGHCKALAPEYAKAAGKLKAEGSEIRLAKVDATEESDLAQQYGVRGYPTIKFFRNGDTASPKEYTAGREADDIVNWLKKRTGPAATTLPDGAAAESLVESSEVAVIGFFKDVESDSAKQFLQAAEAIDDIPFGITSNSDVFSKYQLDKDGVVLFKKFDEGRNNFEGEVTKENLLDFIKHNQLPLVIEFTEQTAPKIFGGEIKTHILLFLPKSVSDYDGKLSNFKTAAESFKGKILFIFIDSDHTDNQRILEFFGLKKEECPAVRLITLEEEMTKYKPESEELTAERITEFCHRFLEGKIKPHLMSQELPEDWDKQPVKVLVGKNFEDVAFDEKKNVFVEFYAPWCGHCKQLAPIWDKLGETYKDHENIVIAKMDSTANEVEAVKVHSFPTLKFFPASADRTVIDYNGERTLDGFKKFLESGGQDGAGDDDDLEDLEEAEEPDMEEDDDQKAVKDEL
ERp5 block: ERp5 (human) disulfide isomerase inhibition. Q15084. ERp5 insulin aggregation, absorbance 650 nm, 90 min. inhibition, % at 9.99 µM. 350,000 tested, 0.05% active;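 active = mean replicate inhibition above about 25%, with every replicate also reaching it, limit read from the data, passing the limit was not always enough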
S100A4 MyoIIA: inhibitors of human S100A4 binding to myosin IIA peptide. P26447. S100A4/TAMRA-MyoIIA peptide fluorescence polarization. inhibition, % at 10.7 µM. 360,000 tested, 0.14% active;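 active = mean inhibition of at least 70% across replicates, with every replicate also reaching that level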
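incubation = readout 5 min after mixing, signal stable up to 60 min | system = S100A4 monomer protein | buffer or medium = HEPES pH 7.2 with CaCl2, KCl, NaCl, DTT, Triton | benchmarks = neutral control DMSO, positive control TFP | also added = fluorescent myosin IIA peptide, 5 nM | compound dosing = one concentration per compound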
ERAP1 inh: inhibitors of human ERAP1 aminopeptidase. Q9NZ08. recombinant ERAP1, Leu-AMC fluorescence, 60 min. inhibition, % at 10.7 µM. 340,000 tested, 0.15% active. AID 652197;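 active = mean replicate inhibition of at least 30%, or all replicates individually reaching that 30% level; inactive = mean below 30% and not every replicate reaching it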;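 note: 0% = neutral control wells and 100% = L-leucinethiol positive control wells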
FGF22 binding: FGF22 (human) thermal shift binding. recombinant FGF22 thermal shift, SYPRO orange fluorescence; percent of sucrose octasulfate shift, DMSO zero. activity (Tm shift, normalised), % at 9.99 µM. AID 651658. 340,000 tested, 1.5% active. Q9HCT0;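 active = mean Tm shift, scaled 0 neutral to 100 positive control, at about 1.3% or above, every replicate too, limit read from the data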
* = called active by the depositor; nt = not tested or not shown. This is one part of a sample in which hits are shown more often than they occur.

SMILES	PDI inh	ERp5 block	S100A4 MyoIIA	ERAP1 inh	FGF22 binding
COc1ccccc1NC1=NC(C)(C)N=C(N)N1	15	nt	nt	nt	nt
CCOc1[nH]n(-c2ccccc2)c(=O)c1C=Nc1ccc(F)cc1F	-5	5	-5	7	42
Brc1ccc(-c2nc3ccccc3s2)s1	-1	nt	nt	nt	nt
Cc1ccc(-c2cn3c(n2)SCC3)cc1	-5	-1	-4	7	0
COCC(=O)N(C)C[C@@H]1Oc2cc(C#Cc3ccccc3)ccc2S(=O)(=O)N([C@H](C)CO)C[C@H]1C	nt	-5	-11	1	1
Cc1ccc(NC(=O)CSc2ccc(-c3cccnc3)nn2)cc1	-3	-6	-3	-9	0
O=C(Nc1ccccc1)O[C@@H]1C[C@H]2CCCC(=O)N3CC[C@@H](C1)[C@@H]23	-6	-6	0	3	0
O=[N+]([O-])c1ccc(C(O)CNC(=S)Nc2ccccc2)cc1 (configuration not stated)	-8	-7	-1	0	1
COc1ccc(CCNC(=O)CN(c2cc([N+](=O)[O-])ccc2OC)S(C)(=O)=O)cc1	10	1	1	-9	43*
Cc1ccc(C)c(S(=O)(=O)Nc2ccc(C(=O)N3CC(C)OC(C)C3)cc2)c1 (configuration not stated)	-1	1	-2	-4	0
O=C(NCCc1ccc2c(c1)OCCO2)c1cc(S(=O)(=O)N2CCCC2)ccc1Cl	1	-4	-2	-6	nt
CCOc1cc(/C=C/c2cccc[n+]2C)ccc1OCC(=O)Nc1ccc(C)cc1	-10	0	2	73*	0
O=C(C[C@H]1C[C@H]2c3cc(NC(=O)CC4CC4)ccc3O[C@H]2[C@@H](CO)O1)NCc1ccc(-c2ccccc2)cc1	nt	53*	4	10	0
COc1ccc([C@@H]2[C@@H]3C(=O)N(C(C)(C)C)C(=O)[C@@H]3[C@]3(Cc4ccc(Cl)cc4)C(=O)N(c4cccc(C)c4)C(=O)N23)cc1	-15	2	2	3	1.3*
COc1ccc(NC(=O)C2CC(=O)N=C(N)S2)cc1 (configuration not stated)	1	-5	3	0	43*
CCN(CC)S(=O)(=O)c1cccc(C(=O)c2c(C)cc3ccccn23)c1	7	-4	-1	-5	43*
COCC(=O)N(C)C[C@H]1Oc2cc(C#CC(C)(C)O)ccc2S(=O)(=O)N([C@H](C)CO)C[C@H]1C	nt	73*	-3	0	0
O=C(CCCCCCCCC(=O)N/N=C/c1ccco1)N/N=C/c1ccco1	-8	-1	3	-3	43*
C/C(=N/NC(=O)c1cc(C(C)C)[nH]n1)c1cccs1	-3	nt	nt	nt	nt
CCOc1ccc2nc(NS(C)(=O)=O)sc2c1	-6	nt	nt	nt	nt
Oc1ccc(/C=N/n2cc(-c3ccccc3)[nH]c2=S)cc1	-4	-3	-2	5	44*
Cc1cc(C)n(-c2ccc(C(=O)Nc3cccnc3Cl)cc2)n1	-6	-7	-33	-1	43*
NC(=O)CSc1nnc2ccc(-c3ccc(Cl)cc3)nn12	8	4	-1	1	nt
O=C(CSc1nc2ccccc2c(=O)n1-c1ccc(F)cc1F)NC1CC1	8	1	0	0	43*
COc1ccc(CCNC(=O)COC(=O)COc2c(C)cc(C)cc2C)cc1OC	-3	1	-6	-1	0
CN=C(NC(=O)Nc1c(C)cccc1C)NC(=O)Nc1c(C)cccc1C	-8	4	14	-3	44*
COc1ccccc1C(=O)COC(=O)CN1C(=O)NC2(CCCC2)C1=O	-2	-1	93*	-1	0
CC(C)Cc1cc(C(=O)NCCCN2CCOCC2)no1	-9	7	151*	-1	0
C[C@H](CO)N1C[C@H](C)[C@@H](CN(C)C(=O)CN(C)C)Oc2ncc(C#CC3(O)CCCC3)cc2C1=O	nt	5	-7	-2	0

Screening data from PubChem BioAssay.
